Measurements from ChEMBL document CHEMBL1140914, “Synthesis and in vitro and in vivo evaluation of 18F-labeled positron emission tomography (PET) ligands for imaging the vesicular acetylcholine transporter” (J Med Chem, 2009).

How the values were obtained:
[1] = tested on: Heart; assay: Drug uptake in Sprague-Dawley rat heart at 25 to 35 uCi, iv after 30 mins postinjection by […]; assay type: ADME, organism-based; conditions: in vivo, 0.5 h
In short: (§1)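 Mature male Sprague-Dawley rats (250–400 g) under 2–3% isoflurane got 25–35 μCi tracer in 100–150 μL saline via tail vein. Groups of at least 4 were euthanized at 5 min, 30 min, 1 h or 2 h. Brain was dissected into regions, and tissues were weighed and gamma counted against an injectate standard. Values are %ID/g, mean ± SD.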

[2] = tested on: Bone; assay: Drug uptake in Sprague-Dawley rat bone at 25 to 35 uCi, iv after 5 mins postinjection by […]; assay type: ADME, organism-based, Bone element; conditions: in vivo; in short: as §1
[3] = tested on: Kidney; assay: Drug uptake in Sprague-Dawley rat kidney at 25 to 35 uCi, iv after 30 mins postinjection by […]; assay type: ADME, organism-based; conditions: in vivo, 0.5 h; in short: as §1
[4] = tested on: Kidney; assay: Drug uptake in Sprague-Dawley rat kidney at 25 to 35 uCi, iv after 1 hr postinjection by […]; assay type: ADME, organism-based; conditions: in vivo; in short: as §1
[5] = Drug uptake in Sprague-Dawley rat fat at 25 to 35 uCi, iv after 1 hr postinjection by […]; assay type: ADME, organism-based, Adipose tissue; conditions: in vivo; in short: as §1
[6] = tested on: Blood; assay: Drug uptake in Sprague-Dawley rat blood at 25 to 35 uCi, iv after 2 hrs postinjection by […]; assay type: ADME, organism-based; conditions: in vivo; in short: as §1
[7] = tested on: Lung; assay: Drug uptake in Sprague-Dawley rat lung at 25 to 35 uCi, iv after 30 mins postinjection by […]; assay type: ADME, organism-based; conditions: in vivo, 0.5 h; in short: as §1
[8] = tested on: Lung; assay: Drug uptake in Sprague-Dawley rat lung at 25 to 35 uCi, iv after 2 hrs postinjection by […]; assay type: ADME, organism-based; conditions: in vivo; in short: as §1
[9] = tested on: Heart; assay: Drug uptake in Sprague-Dawley rat heart at 25 to 35 uCi, iv after 2 hrs postinjection by […]; assay type: ADME, organism-based; conditions: in vivo; in short: as §1
[10] = tested on: Brain; assay: Drug uptake in Sprague-Dawley rat brain at 25 to 35 uCi, iv after 2 hrs postinjection by […]; assay type: ADME, organism-based; conditions: in vivo; in short: as §1
[11] = tested on: Brain; assay: Drug uptake in Sprague-Dawley rat brain at 25 to 35 uCi, iv after 30 mins postinjection by […]; assay type: ADME, organism-based; conditions: in vivo, 0.5 h; in short: as §1
[12] = tested on: Kidney; assay: Drug uptake in Sprague-Dawley rat kidney at 25 to 35 uCi, iv after 2 hrs postinjection by […]; assay type: ADME, organism-based; conditions: in vivo; in short: as §1
[13] = tested on: Muscle tissue; assay: Drug uptake in Sprague-Dawley rat muscle at 25 to 35 uCi, iv after 1 hr postinjection by […]; assay type: ADME, organism-based; conditions: in vivo; in short: as §1
[14] = tested on: Lung; assay: Drug uptake in Sprague-Dawley rat lung at 25 to 35 uCi, iv after 5 mins postinjection by […]; assay type: ADME, organism-based; conditions: in vivo; in short: as §1
[15] = tested on: Liver; assay: Drug uptake in Sprague-Dawley rat liver at 25 to 35 uCi, iv after 5 mins postinjection by […]; assay type: ADME, organism-based; conditions: in vivo; in short: as §1
[16] = tested on: Muscle tissue; assay: Drug uptake in Sprague-Dawley rat muscle at 25 to 35 uCi, iv after 30 mins postinjection by […]; assay type: ADME, organism-based; conditions: in vivo, 0.5 h; in short: as §1
[17] = tested on: Blood; assay: Drug uptake in Sprague-Dawley rat blood at 25 to 35 uCi, iv after 30 mins postinjection by […]; assay type: ADME, organism-based; conditions: in vivo, 0.5 h; in short: as §1
[18] = tested on: Brain; assay: Drug uptake in Sprague-Dawley rat brain at 25 to 35 uCi, iv after 1 hr postinjection by […]; assay type: ADME, organism-based; conditions: in vivo; in short: as §1
[19] = Drug uptake in Sprague-Dawley rat fat at 25 to 35 uCi, iv after 2 hrs postinjection by […]; assay type: ADME, organism-based, Adipose tissue; conditions: in vivo; in short: as §1
[20] = tested on: Heart; assay: Drug uptake in Sprague-Dawley rat heart at 25 to 35 uCi, iv after 1 hr postinjection by […]; assay type: ADME, organism-based; conditions: in vivo; in short: as §1
[21] = tested on: Liver; assay: Drug uptake in Sprague-Dawley rat liver at 25 to 35 uCi, iv after 2 hrs postinjection by […]; assay type: ADME, organism-based; conditions: in vivo; in short: as §1
[22] = tested on: Blood; assay: Drug uptake in Sprague-Dawley rat blood at 25 to 35 uCi, iv after 1 hr postinjection by […]; assay type: ADME, organism-based; conditions: in vivo; in short: as §1
[23] = tested on: Liver; assay: Drug uptake in Sprague-Dawley rat liver at 25 to 35 uCi, iv after 1 hr postinjection by […]; assay type: ADME, organism-based; conditions: in vivo; in short: as §1
[24] = tested on: Muscle tissue; assay: Drug uptake in Sprague-Dawley rat muscle at 25 to 35 uCi, iv after 2 hrs postinjection by […]; assay type: ADME, organism-based; conditions: in vivo; in short: as §1
[25] = tested on: Heart; assay: Drug uptake in Sprague-Dawley rat heart at 25 to 35 uCi, iv after 5 mins postinjection by […]; assay type: ADME, organism-based; conditions: in vivo; in short: as §1
[26] = tested on: Kidney; assay: Drug uptake in Sprague-Dawley rat kidney at 25 to 35 uCi, iv after 5 mins postinjection by […]; assay type: ADME, organism-based; conditions: in vivo; in short: as §1
[27] = tested on: Blood; assay: Drug uptake in Sprague-Dawley rat blood at 25 to 35 uCi, iv after 5 mins postinjection by […]; assay type: ADME, organism-based; conditions: in vivo; in short: as §1
[28] = tested on: Bone; assay: Drug uptake in Sprague-Dawley rat bone at 25 to 35 uCi, iv after 1 hr postinjection by […]; assay type: ADME, organism-based, Bone element; conditions: in vivo; in short: as §1
[29] = tested on: Bone; assay: Drug uptake in Sprague-Dawley rat bone at 25 to 35 uCi, iv after 2 hrs postinjection by […]; assay type: ADME, organism-based, Bone element; conditions: in vivo; in short: as §1
[30] = tested on: Brain; assay: Drug uptake in Sprague-Dawley rat brain at 25 to 35 uCi, iv after 5 mins postinjection by […]; assay type: ADME, organism-based; conditions: in vivo; in short: as §1
[31] = tested on: Muscle tissue; assay: Drug uptake in Sprague-Dawley rat muscle at 25 to 35 uCi, iv after 5 mins postinjection by […]; assay type: ADME, organism-based; conditions: in vivo; in short: as §1
[32] = tested on: Lung; assay: Drug uptake in Sprague-Dawley rat lung at 25 to 35 uCi, iv after 1 hr postinjection by […]; assay type: ADME, organism-based; conditions: in vivo; in short: as §1
[33] = tested on: Liver; assay: Drug uptake in Sprague-Dawley rat liver at 25 to 35 uCi, iv after 30 mins postinjection by […]; assay type: ADME, organism-based; conditions: in vivo, 0.5 h; in short: as §1
[34] = tested on: Bone; assay: Drug uptake in Sprague-Dawley rat bone at 25 to 35 uCi, iv after 30 mins postinjection by […]; assay type: ADME, organism-based, Bone element; conditions: in vivo, 0.5 h; in short: as §1
[35] = Drug uptake in Sprague-Dawley rat fat at 25 to 35 uCi, iv after 30 mins postinjection by […]; assay type: ADME, organism-based, Adipose tissue; conditions: in vivo, 0.5 h; in short: as §1
[36] = Drug uptake in Sprague-Dawley rat fat at 25 to 35 uCi, iv after 5 mins postinjection by […]; assay type: ADME, organism-based, Adipose tissue; conditions: in vivo; in short: as §1

Compound: O=C(c1ccc([18F])cc1)C1CCN([C@@H]2Cc3ccccc3C[C@H]2O)CC1 (stereo in doubt; (+))
- Drug uptake [1]: 0.094 % ID/g
- Drug uptake [2]: 0.187 % ID/g
- Drug uptake [3]: 0.416 % ID/g
- Drug uptake [4]: 0.291 % ID/g
- Drug uptake [5]: 0.154 % ID/g
- Drug uptake [6]: 0.027 % ID/g
- Drug uptake [7]: 0.332 % ID/g
- Drug uptake [8]: 0.112 % ID/g
- Drug uptake [9]: 0.031 % ID/g
- Drug uptake [10]: 0.022 % ID/g
- Drug uptake [11]: 0.071 % ID/g
- Drug uptake [12]: 0.194 % ID/g
- Drug uptake [13]: 0.034 % ID/g
- Drug uptake [14]: 0.904 % ID/g
- Drug uptake [15]: 1.849 % ID/g
- Drug uptake [16]: 0.051 % ID/g
- Drug uptake [17]: 0.087 % ID/g
- Drug uptake [18]: 0.041 % ID/g
- Drug uptake [19]: 0.15 % ID/g
- Drug uptake [20]: 0.051 % ID/g
- Drug uptake [21]: 0.692 % ID/g
- Drug uptake [22]: 0.048 % ID/g
- Drug uptake [23]: 0.814 % ID/g
- Drug uptake [24]: 0.022 % ID/g
- Drug uptake [25]: 0.194 % ID/g
- Drug uptake [26]: 0.791 % ID/g
- Drug uptake [27]: 0.136 % ID/g
- Drug uptake [28]: 0.399 % ID/g
- Drug uptake [29]: 0.532 % ID/g
- Drug uptake [30]: 0.35 % ID/g
- Drug uptake [31]: 0.047 % ID/g
- Drug uptake [32]: 0.188 % ID/g
- Drug uptake [33]: 1.239 % ID/g
- Drug uptake [34]: 0.277 % ID/g
- Drug uptake [35]: 0.108 % ID/g
- Drug uptake [36]: 0.052 % ID/g
